Activity calls are given as the source filed them. The rule behind the calls is not given here.
What was measured:
Vitamin D3 receptor [1] = biological target: T1, Vitamin D3 receptor (Homo sapiens, UniProt P11473); test: Displacement of [3H]-1,25-(OH)2D3 from N-terminal GST-tagged human recombinant vitamin D receptor ligand binding domain expressed in Escherichia coli BL21 (DE3) pLys S after 16 hrs
T1 sequence (P11473 whole entry): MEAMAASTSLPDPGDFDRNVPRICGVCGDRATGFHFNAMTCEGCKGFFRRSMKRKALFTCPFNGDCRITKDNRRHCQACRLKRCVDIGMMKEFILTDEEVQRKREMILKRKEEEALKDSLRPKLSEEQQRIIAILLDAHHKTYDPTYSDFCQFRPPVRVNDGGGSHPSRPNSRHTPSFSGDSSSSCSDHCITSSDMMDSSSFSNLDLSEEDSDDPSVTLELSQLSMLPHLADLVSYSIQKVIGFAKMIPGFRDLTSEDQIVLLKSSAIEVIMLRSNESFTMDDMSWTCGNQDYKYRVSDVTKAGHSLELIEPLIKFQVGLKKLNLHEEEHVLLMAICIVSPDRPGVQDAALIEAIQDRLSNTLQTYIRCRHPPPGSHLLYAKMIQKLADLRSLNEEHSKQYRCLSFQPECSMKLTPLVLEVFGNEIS

[2] = biological target: T2, Vitamin D3 receptor (Homo sapiens) (UniProt P11473); test: Partial agonist activity at human vitamin D receptor expressed in HEK293 cells after 16 hrs by dual luciferase reporter gene assay; format: cell-based
T2 sequence (whole entry): T1 sequence (P11473 whole entry)
Outline: (§1)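 Cells were co-transfected with full-length human VDR expression plasmid (pCMX-hVDR), a luciferase reporter carrying three copies of mouse osteopontin VDRE (SPPx3-TK-Luc), and a sea pansy luciferase internal control (pRL-CMV), then read by dual luciferase assay. Activity is scaled so that 10−8 M 1,25D3 equals 1 in Cos7 and 10−9 M 1,25D3 equals 1 in HEK293. Inhibition was tested in the presence of 1,25D3.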

[3] = biological target: T2, Vitamin D3 receptor (Homo sapiens); test: Ratio of 1,25-(OH)2D3 IC50 to test compound IC50 for displacement of [3H]-1,25-(OH)2D3 from N-terminal GST-tagged human recombinant vitamin D receptor ligand binding domain expressed in Escherichia coli BL21 (DE3) pLys S after 16 hrs
[4] = biological target: T2, Vitamin D3 receptor (Homo sapiens); test: Antagonist activity at human vitamin D receptor expressed in African green monkey COS7 cells assessed as inhibition of 1,25D3-induced transactivation after 16 hrs by dual luciferase reporter gene assay; format: cell-based; outline: as §1
Vitamin D3 receptor [5] = biological target: T1, Vitamin D3 receptor
[6] = biological target: T2, Vitamin D3 receptor (Homo sapiens); test: Antagonist activity at VP16-fused human vitamin D receptor in HEK293 cells assessed as inhibition of ligand-induced GAL4-fused RXRalpha recruitment by dual luciferase assay; format: cell-based
[7] = biological target: T2, Vitamin D3 receptor (Homo sapiens); test: Agonist activity at human vitamin D receptor expressed in African green monkey COS7 cells after 16 hrs by dual luciferase reporter gene assay; format: cell-based; outline: as §1
[8] = biological target: T2, Vitamin D3 receptor (Homo sapiens); test: Antagonist activity at VP16-fused human vitamin D receptor in HEK293 cells assessed as inhibition of ligand-induced GAL4-fused SRC1 coactivator recruitment by dual luciferase assay; format: cell-based

Row | IC50 (Vitamin D3 receptor [1]) | Activity [2] | relative affinity (IC50 ref/IC50 test) [3] | antagonist activity (qualitative) [4] | IC50 (Vitamin D3 receptor [5]) | inhibition [6] | Activity [7] | inhibition [8] | Structure (SMILES)
1 | 0.02 µM | – | 0.028 | – | – | inactive | inactive | Active | C=C1[C@H](O)CC(=C/C=C2\CCC[C@]3(C)[C@@H]([C@H](C)[C@@H](CCCC)CCC(=O)c4ccc(O)cc4)CC[C@@H]23)C[C@H]1O
2 | 0.017 µM | Active | 0.0094 | Dose-dependent effect | – | – | inactive | – | C=C1[C@H](O)CC(=C/C=C2\CCC[C@]3(C)[C@@H]([C@H](C)[C@@H](CCCC)CCC(O)c4ccc(O)cc4)CC[C@@H]23)C[C@H]1O (stereo partly specified)
3 | 0.102 µM | – | 0.0049 | – | – | – | – | – | C=C1[C@H](O)CC(=C/C=C2\CCC[C@]3(C)[C@@H]([C@H](C)CCCC(OC)c4ccc(O)cc4)CC[C@@H]23)C[C@H]1O (stereo partly specified)

The remaining lines, values behind:

Row | Structure (SMILES) | IC50 (Vitamin D3 receptor [1]) | Activity [2] | relative affinity (IC50 ref/IC50 test) [3] | antagonist activity (qualitative) [4] | IC50 (Vitamin D3 receptor [5]) | inhibition [6] | Activity [7] | inhibition [8]
4 | C=C1[C@H](O)CC(=C/C=C2\CCC[C@]3(C)[C@@H]([C@H](C)CCCC(=O)c4ccc(O)cc4)CC[C@@H]23)C[C@H]1O | 0.084 µM | Active | 0.006 | Active | – | – | – | –
5 | C=C1[C@H](O)CC(=C/C=C2\CCC[C@]3(C)[C@@H]([C@H](C)CCCC(O)(c4ccc(O)cc4)c4ccc(O)cc4)CC[C@@H]23)C[C@H]1O | 0.52 µM | – | 0.00096 | – | 0.8 µM | Active | inactive | Active
6 | C=C1[C@H](O)CC(=C/C=C2\CCC[C@]3(C)[C@@H]([C@H](C)CCCC(O)c4ccc(O)cc4)CC[C@@H]23)C[C@H]1O (stereo partly specified) | 0.036 µM | Active | 0.0044 | Active | – | – | – | –
7 | C=C1[C@H](O)CC(=C/C=C2\CCC[C@]3(C)[C@@H]([C@H](C)[C@@H](CCCC)CCC(O)(c4ccc(O)cc4)c4ccc(O)cc4)CC[C@@H]23)C[C@H]1O | 0.13 µM | – | 0.0042 | – | 0.4 µM | inactive | inactive | Active
8 | C=C1[C@H](O)CC(=C/C=C2\CCC[C@]3(C)[C@@H]([C@H](C)[C@@H](CCCC)CCC(OC)c4ccc(O)cc4)CC[C@@H]23)C[C@H]1O (stereo partly specified) | 0.023 µM | Active | 0.031 | Active | – | – | – | –
